The target in test [1] is T1, Calcitonin-gene-related peptide receptor, CALCRL/RAMP1 (Homo sapiens, UniProt O60894+Q16602). The test is described as follows: Displacement of [3H-propionyl-K24] from halphaCGRP expressed in human neuroblastoma SK-N-MC cells. It counts as cell-based. In outline:
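Whole SK-N-MC cells, 3 million/mL in Tris pH 7.4 buffer with NaCl, MgCl2, Pefabloc and 1% BSA. Incubated 90 min at room temperature with 1 nM [3H-propionyl-K24]-hRCGRP 8-37 and competitor (10-5-10-14 M). Separated by centrifugation with a cold wash, then β-counted. IC50 by nonlinear regression, converted to Ki by Cheng-Prusoff with tracer KD. Three experiments in triplicate.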
Background: In a radioligand displacement assay an active substance lowers the binding of a labelled ligand.

The target of test [2] is T1, Calcitonin-gene-related peptide receptor, CALCRL/RAMP1. The test is described as follows: Displacement of [125I-Tyr10] from halphaCGRP expressed in human neuroblastoma SK-N-MC cells. It counts as cell-based.
Test [3] shares this target. The test is described as follows: Antagonist activity on halphaCGRP-induced cAMP accumulation at human neuroblastoma SK-N-MC cells. The following applies: read-out: pA2 (converted). It counts as functional, cell-based. In outline:
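SK-N-MC cells detached with PBS-EDTA, washed in HEPES/glucose Hank's, ~2 million cells/mL in buffer with 1 mM IBMX and 1% BSA. Preincubated 15 min at 37 °C, then 15 min with hRCGRP (10-5-10-12 M) alone or with fixed antagonist (10 or 100 nM). cAMP extracted with HCl, AlphaScreen read-out. Agonist EC50 shifts gave concentration ratios, and apparent pA2 = log((CR-1)/[B]). Three experiments in triplicate.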
On the technique in general: Changes in cAMP serve as a functional read-out for many G protein-coupled receptors.

*1 amine or outer side, *2 acyl side, *3 side chain or, on linkers, in order; H or OH if unused. Where a SMILES comes first, the peptide text is derived from it. [ ]: non-standard residue; d: D form. X2 = COC(=O)[C@@H]1[C@@H](N[*:1])[C@H]1C(=O)[*:2]; X1 = COC(=O)[C@H]1[C@H](N[*:1])[C@@H]1C(=O)[*:2]

T1 sequence (O60894 whole entry): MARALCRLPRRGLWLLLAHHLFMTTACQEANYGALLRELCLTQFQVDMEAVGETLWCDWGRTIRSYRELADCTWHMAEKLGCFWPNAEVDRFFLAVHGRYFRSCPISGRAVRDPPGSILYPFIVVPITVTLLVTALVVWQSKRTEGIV
T1 sequence (Q16602 whole entry): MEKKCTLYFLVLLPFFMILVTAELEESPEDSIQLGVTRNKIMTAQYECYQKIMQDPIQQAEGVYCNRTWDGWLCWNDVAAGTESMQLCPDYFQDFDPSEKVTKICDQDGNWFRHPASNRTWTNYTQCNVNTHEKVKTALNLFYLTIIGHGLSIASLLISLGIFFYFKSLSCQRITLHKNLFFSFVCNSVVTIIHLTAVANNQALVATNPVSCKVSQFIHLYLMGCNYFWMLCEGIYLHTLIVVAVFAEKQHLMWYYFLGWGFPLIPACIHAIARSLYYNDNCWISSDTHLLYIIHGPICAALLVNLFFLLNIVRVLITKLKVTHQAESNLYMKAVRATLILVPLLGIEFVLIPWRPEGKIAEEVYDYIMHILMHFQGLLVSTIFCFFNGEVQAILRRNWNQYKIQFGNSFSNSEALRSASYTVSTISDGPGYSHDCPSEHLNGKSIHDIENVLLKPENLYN

By Ki is commonly meant the dissociation constant of the complex between target and ligand, obtained from inhibition or displacement. As to H-FVPTDVGAFAF-OH, the values for the Ki in test [1] and in test [2] were 13.6 nM and 76.8 nM, respectively.
With `COC(=O)[C@H]1[C@H](NC(=O)CNC(=O)[C@@H](NC(=O)[C@H](CC(=O)O)NC(=O)[C@@H](NC(=O)[C@@H]2CCCN2C(=O)[C@@H](NC(=O)[C@@H](N)Cc2ccccc2)C(C)C)[C@@H](C)O)C(C)C)[C@@H]1C(=O)N[C@@H](Cc1ccccc1)C(=O)N[C@@H](C)C(=O)N[C@@H](Cc1ccccc1)C(=O)O` (H-FVPTDVG[X1]FAF-OH), the Ki in test [1] is more than 10000 nM.
Turning to `COC(=O)[C@H]1[C@H](NC(=O)CNC(=O)[C@@H](NC(=O)[C@H](CC(N)=O)NC(=O)[C@@H](NC(=O)[C@@H]2CCCN2C(=O)[C@@H](NC(=O)[C@@H](N)Cc2ccccc2)C(C)C)[C@@H](C)O)C(C)C)[C@@H]1C(=O)N[C@@H](Cc1ccccc1)C(=O)N[C@@H](C)C(=O)N[C@@H](Cc1ccccc1)C(=O)O` (H-FVPTNVG[X1]FAF-OH), the inhibition constant (Ki) in test [1] was more than 10000 nM.
Consider `COC(=O)[C@@H]1[C@@H](NC(=O)CNC(=O)[C@@H](NC(=O)[C@H](CC(N)=O)NC(=O)[C@@H](NC(=O)[C@@H]2CCCN2C(=O)[C@@H](NC(=O)[C@@H](N)Cc2ccccc2)C(C)C)[C@@H](C)O)C(C)C)[C@H]1C(=O)N[C@@H](Cc1ccccc1)C(=O)N[C@@H](C)C(=O)N[C@@H](Cc1ccccc1)C(=O)O` (H-FVPTNVG[X2]FAF-OH), for which the Ki in test [1] is more than 10000 nM.
Turning to `CC(C)[C@H](NC(=O)[C@H](CC(=O)O)NC(=O)[C@@H](NC(=O)[C@@H]1CCCN1C(=O)[C@@H](NC(=O)[C@@H](N)Cc1ccccc1)C(C)C)[C@@H](C)O)C(=O)NCC(=O)N1CCC[C@H]1C(=O)N[C@@H](Cc1ccccc1)C(=O)N[C@@H](C)C(=O)N[C@@H](Cc1ccccc1)C(=O)O`, the Ki in test [1] is 0.02 nM; in test [2], 14 nM.
Turning to `COC(=O)[C@@H]1[C@@H](NC(=O)[C@@H](NC(=O)[C@@H](N)Cc2ccccc2)C(C)C)[C@H]1C(=O)N[C@H](C(=O)N[C@@H](CC(=O)O)C(=O)N[C@H](C(=O)NCC(=O)N1CCC[C@H]1C(=O)N[C@@H](Cc1ccccc1)C(=O)N[C@@H](C)C(=O)N[C@@H](Cc1ccccc1)C(=O)O)C(C)C)[C@@H](C)O`, the Ki in test [1] is more than 10000 nM.
Turning to `CC(C)[C@H](NC(=O)[C@H](CC(=O)O)NC(=O)[C@@H](NC(=O)[C@@H]1C[C@@H](O)CN1C(=O)[C@@H](NC(=O)[C@@H](N)Cc1ccccc1)C(C)C)[C@@H](C)O)C(=O)NCC(=O)N1CCC[C@H]1C(=O)N[C@@H](Cc1ccccc1)C(=O)N[C@@H](C)C(=O)N[C@@H](Cc1ccccc1)C(=O)O`, in test [1], the Ki was 0.006 nM. The Kb in test [3] was 31.6 nM.
Turning to `CC(C)[C@H](NC(=O)[C@H](CC(=O)O)NC(=O)[C@@H](NC(=O)[C@@H]1CCCCN1C(=O)[C@@H](NC(=O)[C@@H](N)Cc1ccccc1)C(C)C)[C@@H](C)O)C(=O)NCC(=O)N1CCC[C@H]1C(=O)N[C@@H](Cc1ccccc1)C(=O)N[C@@H](C)C(=O)N[C@@H](Cc1ccccc1)C(=O)O`, the Ki in test [1] was more than 10000 nM.
On to `CC(C)[C@H](NC(=O)[C@H](CC(=O)O)NC(=O)[C@@H](NC(=O)C(C)(C)NC(=O)[C@@H](NC(=O)[C@@H](N)Cc1ccccc1)C(C)C)[C@@H](C)O)C(=O)NCC(=O)N1CCC[C@H]1C(=O)N[C@@H](Cc1ccccc1)C(=O)N[C@@H](C)C(=O)N[C@@H](Cc1ccccc1)C(=O)O`, for which the Ki in test [1] was 0.002 nM. In addition, in test [3], the Kb was 10 nM.
In the case of `CC(C)[C@H](NC(=O)[C@H](CC(=O)O)NC(=O)[C@@H](NC(=O)[C@@H]1Cc2ccccc2CN1C(=O)[C@@H](NC(=O)[C@@H](N)Cc1ccccc1)C(C)C)[C@@H](C)O)C(=O)NCC(=O)N1CCC[C@H]1C(=O)N[C@@H](Cc1ccccc1)C(=O)N[C@@H](C)C(=O)N[C@@H](Cc1ccccc1)C(=O)O`, the Ki in test [1] is 0.02 nM. Also, in test [3], the Kb is 6.31 nM.
As for `COC(=O)[C@H]1[C@H](NC(=O)[C@@H](NC(=O)[C@@H](N)Cc2ccccc2)C(C)C)[C@@H]1C(=O)N[C@H](C(=O)N[C@@H](CC(=O)O)C(=O)N[C@H](C(=O)NCC(=O)N1CCC[C@H]1C(=O)N[C@@H](Cc1ccccc1)C(=O)N[C@@H](C)C(=O)N[C@@H](Cc1ccccc1)C(=O)O)C(C)C)[C@@H](C)O`, in test [1], the Ki was 0.7 nM.
For the compound `COC(=O)[C@@H]1[C@@H](NC(=O)CNC(=O)[C@@H](NC(=O)[C@H](CC(=O)O)NC(=O)[C@@H](NC(=O)[C@@H]2CCCN2C(=O)[C@@H](NC(=O)[C@@H](N)Cc2ccccc2)C(C)C)[C@@H](C)O)C(C)C)[C@H]1C(=O)N[C@@H](Cc1ccccc1)C(=O)N[C@@H](C)C(=O)N[C@@H](Cc1ccccc1)C(=O)O` (H-FVPTDVG[X2]FAF-OH), the inhibition constant (Ki) in test [1] was more than 10000 nM.
Consider H-FVATDVGPFAF-OH, for which the Ki in test [1] was 8.4 nM. Further, the Kb in test [3] is 25.1 nM.

The record behind these values is ChEMBL document CHEMBL1147739, “Identification of the key residue of calcitonin gene related peptide (CGRP) 27-37 to obtain antagonists with picomolar affinity at the CGRP receptor” (J Med Chem, 2006).
